For 98 molecules, cytotoxicity results are on record in ChEMBL document CHEMBL4513216, “Probing the Open Global Health Chemical Diversity Library for Multistage-Active Starting Points for Next-Generation Antimalarials” (ACS Infect Dis, 2020).

A short description of the series: Toxicity liver stage against HepG2, at 10uM. The format is cell-based. Also on record: test concentration 10 uM, cell line HepG2-A16-CD81EGFP. Conditions: human, HepG2-A16-CD81EGFP cells; read-out: INHIBITION
The method in brief: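 Uninfected HepG2-A16-CD81EGFP cells, 3 × 10^3 per well, 1536-well, plated on prespotted compound at 10 μM final, parasite-free screening media added to match infected plates; puromycin 10 μM positive, DMSO 0.5% negative; run in parallel with 48 h PbLuc assay at 37 °C, 5% CO2; viability by CellTiter-Glo luminescence, normalized to controls.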
As for `CCc1nc(-c2ccc(NC(=O)N3CCC4(CC3)OCCO4)cc2)no1`, the cytotoxicity at 10 µM is 7.27%. For `CCOc1ccc(NC2CCN(C3CC3)C2=O)cn1` (stereo not drawn), the cytotoxicity at 10 µM was -0.387%.

For `COCCc1noc(CN2CCc3nn(C(C)C)c(=O)cc3C2)n1`, the cytotoxicity at 10 µM was -14.9%.

Consider `Cc1nn(C(C)C)c(C)c1NC(=O)c1ccc(F)cc1`, for which the cytotoxicity at 10 µM was -2.27%. With `O=C(NCCOc1ncc(Cl)cc1Cl)c1ccoc1` the figure was 0.191%; with `COc1ccccc1C1CNC(=O)c2nc(-c3cnn(C)c3)[nH]c2C1` (stereo not drawn), -5.33%. With `CNC(=O)[C@H]1C[C@@H]2CN(S(=O)(=O)c3ccc(C)c(F)c3)C[C@@H]2N1C` the figure was -3.03%. In the case of `CN1CCOC(CNCc2nc(-c3ccco3)no2)C1` (stereo not drawn) it was 3.54%; in that of `Cc1nc(C(=O)N2CCCC(c3ccc4sc(N)nc4n3)C2)co1` (stereo not drawn), -11.9%; in that of `Cc1ccc(CNC(=O)N(C)Cc2ccc([S+](C)[O-])cc2)s1` (stereo not drawn), 6.75%. As for `Cc1nc(-c2noc3ccc(C(=O)NCCN(C)C)cc23)co1`, the cytotoxicity at 10 µM came out at 2.25%. Consider `Cc1cc(NC(=O)CN2CCCC2c2c(C)nn(C)c2C)on1` (stereo not drawn), for which the cytotoxicity at 10 µM is -2.9%. In the case of `COCC(=O)N1CCC(c2noc3nc(C)cc(C(F)(F)F)c23)CC1` it was 2.78%; in that of `Cc1nn2c(N3CCC(C#N)CC3)cc(-c3ccccc3)nc2c1C`, -8.6%; in that of `COc1cc(C(=O)N2CCCC(CNS(C)(=O)=O)C2)cc(OC)c1C` (stereo not drawn), -7.69%. With `O=C(O)c1ccc(N2CCC(Oc3ccc(Cl)cc3)CC2)nc1` the figure was -55.6%; with `COc1cccc2c1OCC(CNC(=O)Cc1cnccn1)C2` (stereo not drawn), -145%. Turning to `CNC(=O)COC(=O)c1ccoc1CN1c2ccccc2CC1C` (stereo not drawn), the cytotoxicity at 10 µM is 0.165%.

`CSc1ccc(NCC(=O)NCC(=O)N2CCCC2)cc1F`: the cytotoxicity at 10 µM was found to be 2.63%. With `COc1cc(C#N)ccc1OCC(=O)N(C1CC1)C(C)c1ccco1` (stereo not drawn) the figure was 1.18%; with `O=C1CC(N(C(=O)c2ccccc2Br)C2CC2)C(=O)N1` (stereo not drawn), 10.3%. With `O=C1N(Cc2cccc(F)c2F)CCCC1(O)CNC1CCCC1` (stereo not drawn) the figure was 13.8%. With `COC(=O)N1CCCC(C(=O)Nc2ccccc2CN2CCCC2)C1` (stereo not drawn) the figure was -9.07%; with `c1cc(CN2CCCC2c2noc(C3CC3)n2)on1` (stereo not drawn), -0.628%; with `O=C(c1[nH]c2ccc(Cl)cc2c1Cl)N1CCC2(CC1)OCCO2`, 23.5%.

In the case of `COCc1cn(C2CCN(CCC(C)c3ccccc3)CC2)nn1` (stereo not drawn), the cytotoxicity at 10 µM stood at 6.39%. Consider `CN(C)C[C@@H]1OC[C@H]2CN(Cc3ccoc3)CC[C@H]21`, for which the cytotoxicity at 10 µM is -131%.

For `CCN(C(=O)C1CC1)C(c1cccnc1)c1ccc2c(c1)CCO2` (stereo not drawn), the cytotoxicity at 10 µM is 1.46%.

For `CCc1ccc(C(=O)NCC2CCCN2CC)o1` (stereo not drawn), the cytotoxicity at 10 µM was determined as 0.632%. In the case of `COc1ccc2c(c1)CCCN(C(C)C(=O)N1CCCC1)C2` (stereo not drawn) it was 10.9%; in that of `O=C(O)C1(Cc2cc(-c3ccc(F)cc3)no2)CCOCC1`, -20.8%. For the molecule `CN(C)C(=O)C1CCC2(CCNCC2)C1` (stereo not drawn), the cytotoxicity at 10 µM is 8.59%. With `O=C(NCC1CCCO1)c1c(-n2cnnn2)sc2c1CCC2` (stereo not drawn) the figure was -16.3%. In the case of `Cc1cc(CC(=O)NC2CCCN(c3ccccc3F)C2=O)n[nH]1` (stereo not drawn) it was 1.46%.

Take `O=C(NCC(O)c1cccs1)c1ccco1` (stereo not drawn): the cytotoxicity at 10 µM was -14.7%. In the case of `COCC1CCCCN1Cc1nc(-c2ccoc2)oc1C` (stereo not drawn), the cytotoxicity at 10 µM amounted to 1.93%. Take `CS(=O)(=O)c1ccc(-c2nc(C(=O)N3CCCC3)n3ccccc23)cc1`: the cytotoxicity at 10 µM came out at 6%. For the molecule `CCC(c1nc(C(C)C)nn1-c1ccncc1C)n1cccn1` (stereo not drawn), the cytotoxicity at 10 µM is -13.9%. In the case of `Cc1cncnc1C1CCN(CCO)CC1` it was -7.26%; in that of `Cn1cnnc1CCNC(=O)c1cnn(Cc2ccccc2)c1`, -0.722%.

With `CS(=O)(=O)NCCNCc1ccc(Br)s1`, the cytotoxicity at 10 µM is -3.04%.

Turning to `Cc1cc(NC(=O)Cn2ncc(SCC(N)=O)c(Cl)c2=O)ccc1Br`, the cytotoxicity at 10 µM worked out at 15.3%. In the case of `CCS(=O)(=O)CCNC(=O)C1(c2cccc(Cl)c2)CC1` it was -4%; in that of `Cc1ccc(CN(C(=O)NCCNC(=O)c2cccnc2)C(C)C)o1`, -6.06%; in that of `CC(=O)N1CCCC2(CN(Cc3ccc(F)cc3)CCO2)C1` (stereo not drawn), 0.283%. Take `CNC(=O)C1(c2cnccn2)CCCN1C(=O)c1ccccc1C` (stereo not drawn): the cytotoxicity at 10 µM is -16.5%. Regarding `CCOc1ccc(C(=O)CCC(=O)N(C)Cc2noc(C)n2)cc1C`, the cytotoxicity at 10 µM was -4.34%.

Turning to `CCOc1cccc(C(C)NCc2c(C)nn(C)c2N(C)C)c1` (stereo not drawn), the cytotoxicity at 10 µM is 5.22%. With `Cc1occc1C(=O)N1C[C@@H]2OCCN(c3ncccn3)[C@@H]2C1` the figure was 7.34%. `COc1ncccc1CN1C[C@@H]2COC[C@]2(COCC2CC2)C1`: the cytotoxicity at 10 µM turned out to be 5.37%. In the case of `CN1CCN(Cc2cccnc2)C(=O)C12CCN(C1CCOC1)CC2` (stereo not drawn) it was -111%; in that of `CSc1ncn(-c2nc(NC3CC3)nc(N(C)C)n2)n1`, -6.75%.

As for `Cn1cc(C(=O)NCc2cncc3c2CCN(c2ccccn2)C3)cn1`, the cytotoxicity at 10 µM is -99.6%. `Cc1ccc(CC(=O)Nc2cc(C(C)C)n[nH]2)cn1`: the cytotoxicity at 10 µM is -1.71%. In the case of `Cc1cccc(CN2CCc3ncnc(C)c3CC2)n1` it was -17.4%; in that of `COc1ccc(Br)cc1CN(C)C(C)c1nc(C(C)C)no1` (stereo not drawn), 4.43%; in that of `Cc1nnc(N2CCCC3(CN(Cc4nccn4C)CCO3)C2)o1` (stereo not drawn), -6.83%. As for `Cc1noc(CNC(=O)CN(C)c2nc3ccccc3s2)n1`, the cytotoxicity at 10 µM is -2.43%. With `O=C(c1cnoc1)N1CCC[C@]2(C[C@@H](OCc3ccccn3)CO2)C1` the figure was -9.47%. In the case of `O=C(NC1CCCN(CCCc2ccccc2)C1)c1ccncc1` (stereo not drawn) it was 0.524%. In the case of `Cc1noc(C)c1CN1CCCC2(C1)CN(Cc1nccn1C)CCO2` (stereo not drawn) it was 7.69%; in that of `Cc1nc(COC[C@@]23CCC[C@@H]2CN(Cc2nccs2)C3)cs1`, 12.9%; in that of `Cc1nc2c(N(C)Cc3ccnn3C)nc(N)nc2n1C`, -7.42%. In the case of `CC(C)c1noc(CN(Cc2cccs2)C2CC2)n1`, the cytotoxicity at 10 µM was -9.15%. In the case of `O=C(NCCc1c[nH]cn1)c1n[nH]c2c1CCC2`, the cytotoxicity at 10 µM was 1.67%. In the case of `CCn1ncc(S(=O)(=O)NC(C)c2cc(OC)ccc2OC)c1C` (stereo not drawn) it was -4.48%. In the case of `Cc1ccc(S(=O)(=O)NCc2cnn(C)c2)c(F)c1` it was -13%; in that of `O=C(c1ccncc1)N1CCCC1C1CCN(Cc2ccccc2)CC1` (stereo not drawn), 7.43%; in that of `CCc1ccc(S(=O)(=O)Nc2cc(C(=O)O)c(F)cc2F)s1`, -7.44%. In the case of `Cc1c[nH]c(C2CCCN(Cc3cccc(C(=O)O)c3)C2)n1` (stereo not drawn) it was 9.59%; in that of `O=c1c(S(=O)(=O)N2CCCCC2)cccn1Cc1cccnc1`, -2.56%; in that of `C=C(C)CN1CCN(Cc2cnc(-c3ccc(OC)cc3)nc2)CC1`, -3.41%. In the case of `CCc1ccsc1C(=O)N1CCCC(c2noc(C)n2)C1` (stereo not drawn), the cytotoxicity at 10 µM was found to be 3.77%. `COCC1CN(Cc2ccc3c(c2)OCO3)Cc2ncn(C)c21` (stereo not drawn): the cytotoxicity at 10 µM turned out to be 4.18%. With `CC1CCCN1C1CCN(C(=O)c2cccc(F)c2)CC1` (stereo not drawn) the figure was 5.93%. With `CC(C)NC(=O)c1nc2c(s1)CCCN2c1ccccc1` the figure was 4.29%. In the case of `COCCC(=O)N1CCCC2(CCCN2Cc2ccccc2F)C1` (stereo not drawn) it was 8.01%; in that of `Cc1nnc(NCCc2coc(-c3ccccc3)n2)c(C#N)c1C`, -14.3%; in that of `O=C(NCCc1c[nH]cn1)c1ccccc1C1CCNC1` (stereo not drawn), 12.8%. On to `CO[C@H]1CCN(C(=O)c2cc(C)on2)[C@H]1Cc1ccncc1`, for which the cytotoxicity at 10 µM worked out at 1.2%. With `Cn1ncc2c1C(COCC1CC1)CN(Cc1nccs1)C2` (stereo not drawn), the cytotoxicity at 10 µM came out at 4.49%. With `Cc1cnc(C(=O)N2Cc3cc(Cl)ccc3OC3(CCOCC3)C2)cn1` the figure was -37.9%; with `CN(C)C(=O)N1CCN(C(=O)c2ccc(Cl)cc2)CC2(CNC(=O)C2)C1` (stereo not drawn), 10.5%; with `Cc1nn(C)cc1CNC(=O)c1cn(CCC2CCCCN2)nn1` (stereo not drawn), -6.15%. With `COc1cccc(Cn2[nH]c(C)c3c(NC(=O)C(C)OC)nnc2-3)c1` (stereo not drawn) the figure was -2.03%.

With `Cc1nc(CN2CCO[C@H]3[C@@H](Oc4ccccn4)CC[C@@H]32)cs1`, the cytotoxicity at 10 µM turned out to be 2.4%. With `N#Cc1cc2c(=O)n(CC(O)Cc3ccccc3)ccc2[nH]c1=O` (stereo not drawn) the figure was 2.86%. With `Cc1cc(NCc2cc3n(n2)CCCN(C(=O)C2CCC2)C3)ncn1` the figure was -136%; with `Cc1nccn1[C@@H]1CC[C@@H](NC(=O)CCCn2cccn2)[C@H]1O`, -6.28%. As for `CCCc1cc(C(=O)N2CCC3(CCCN(CCOC)C3=O)C2)cs1` (stereo not drawn), the cytotoxicity at 10 µM was -167%.

Take `O=C(NCCc1cccnc1)N1CCCC1c1ccsc1` (stereo not drawn): the cytotoxicity at 10 µM is -6.82%. In the case of `Clc1ccc(N2CCC(OCC3CCCCO3)CC2)nc1` (stereo not drawn) it was -1.8%; in that of `Cn1c(NCC(O)c2ccccc2F)c(C#N)c(=O)n(C)c1=O` (stereo not drawn), -12.5%. As for `Cc1cc(C(=O)NS(C)(=O)=O)ccc1I`, the cytotoxicity at 10 µM was 6.85%. Regarding `CCc1cc(N2CCCC(c3noc(CC)n3)C2)ncn1` (stereo not drawn), the cytotoxicity at 10 µM worked out at 9.74%.

With `CCOC1COC2(CCN(S(=O)(=O)c3cccc(F)c3)CC2)C1` (stereo not drawn), the cytotoxicity at 10 µM is 5.15%. For `CCc1nc(CCNc2ncccn2)sc1C`, the cytotoxicity at 10 µM came out at 14.4%.

Consider `O=C(c1cc(=O)c(OCc2ccccc2)co1)N1CCSCC1`, for which the cytotoxicity at 10 µM was -0.295%.
